Test results taken from ChEMBL document CHEMBL1811763, “Design, syntheses, and kinetic evaluation of 3-(phenylamino)oxazolidine-2,4-diones as potent cytochrome bc₁ complex inhibitors” (Bioorg Med Chem, 2011).
Calls of active or inactive are those of the source. The calls are words filed in the database; no cut-off is given here.

Legend:
[1] = Inhibition of pig heart succinate-cytochrome c reductase (Electron transport protein complex 2/3) assessed as increase of cytochrome c by spectrophotometer; design: species or system Sus scrofa
Sus scrofa [2] = species on record: Sus scrofa; assay: Inhibition of pig heart Succinate-ubiquinone oxidoreductase assessed as decrease of 2,6-dichlorophenolindophenol by spectrophotometer
How it was run: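 Complex II activity within porcine SCR, with succinate and DCIP as substrates. Final concentrations: 100 mM PBS pH 7.4, 0.3 mM EDTA, 20 mM succinate, 53 µM DCIP; adding enzyme starts the reaction. DCIP reduction was followed as absorbance decrease at 600 nm (ε 21 mM⁻¹ cm⁻¹).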

Sus scrofa [3] = species on record: Sus scrofa; assay: Inhibition of pig heart Cytochrome b-c1 complex assessed as oxidation of DBH2 by spectrophotometer
How it was run: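 Porcine SCR preparation at 0.1 nM, reaction with 100 µM oxidized cytochrome c and 100 µM DBH2 in 100 mM PBS (pH 7.4), 0.3 mM EDTA; run at 23 °C both without and with 750 µM lauryl maltoside. For kinetics, DBH2 was varied over 20–200 µM with 0–5000 nM inhibitor, and Ki was fitted on a competitive model. DBH2 concentration was set from A288–A320.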

[4] = Competitive inhibition of pig heart Cytochrome b-c1 complex using DBH2 as substrate by Line-weaverBurk plot analysis; design: species or system Sus scrofa
How it was run: (§1)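 Porcine SCR preparation (0.1 nM) as the bc1 source, at 23 °C in 100 mM PBS pH 7.4, 0.3 mM EDTA and 750 lauryl maltoside. Substrates were 100 oxidized cytochrome c and DBH₂ varied over 20–200. Cytochrome c reduction was followed with and without inhibitor. Km(DBH₂), Vmax and Ki came from double-reciprocal plots, assuming competitive inhibition.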

[5] = Competitive inhibition of pig heart Cytochrome b-c1 complex using DBH2 as substrate in absence of lauryl maltoside by Line-weaverBurk plot analysis; design: species or system Sus scrofa
Sus scrofa [6] = species on record: Sus scrofa; assay: Ratio Ki for pig heart Cytochrome b-c1 complex to Ki for pig heart succinate-cytochrome c reductase (Electron transport protein complex 2/3)
Sus scrofa [7] = species on record: Sus scrofa; assay: Inhibition of pig heart Succinate-ubiquinone oxidoreductase assessed as decrease of 2,6-dichlorophenolindophenol at 20 uM by spectrophotometer
Sus scrofa [8] = species on record: Sus scrofa; assay: Activity of pig heart succinate-cytochrome c reductase (Electron transport protein complex 2/3) using cytochrome c as substrate by Line-weaverBurk plot analysis; format: tissue-based
How it was run: (§2)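 Overall succinate→cytochrome c activity of porcine SCR (0.1 nM) was measured at 23 °C in 100 mM PBS pH 7.4, 0.3 mM EDTA and 20 mM succinate. Cytochrome c was varied over 1.16–16.02, with inhibitor at graded levels. Km(cyt c), Vmax and Ki came from double-reciprocal plots, assuming non-competitive inhibition.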

Sus scrofa [9] = species on record: Sus scrofa; assay: Activity of pig heart Cytochrome b-c1 complex using DBH2 as substrate by Line-weaverBurk plot analysis; how it was run: as §1
[10] = Non-competitive inhibition of pig heart succinate-cytochrome c reductase (Electron transport protein complex 2/3) using cytochrome c as substrate by Line-weaverBurk plot analysis; design: species or system Sus scrofa; how it was run: as §2
[11] = Competitive inhibition of pig heart Cytochrome b-c1 complex using DBH2 as substrate in presence of lauryl maltoside by Line-weaverBurk plot analysis; design: species or system Sus scrofa; how it was run: as §1
Sus scrofa [12] = species on record: Sus scrofa; assay: Ratio Vmax for pig heart succinate-cytochrome c reductase (Electron transport protein complex 2/3) to Vmax for pig heart Cytochrome b-c1 complex

SMILES | IC50 [1] [nM] | inhibition (Sus scrofa [2]) | inhibition (Sus scrofa [3]) | other results
CC1(c2ccc(Br)nc2)OC(=O)N(Nc2ccc(Cl)cc2)C1=O (centres undefined) | > 1000 | inactive | Active | –
CC1(c2ccc(Oc3ccccc3)cc2)OC(=O)N(Nc2ccccc2)C1=O (centres undefined) | 3.62 | – | – | Ki [4]: 51.4 nM; IC50 [5]: 48.2 nM; Ratio Ki (Sus scrofa [6]): 15; inhibition (Sus scrofa [7]): inactive; Km (Sus scrofa [8]): 4.47 µM; Vmax (Sus scrofa [8]): 0.0081 µM/s; Km (Sus scrofa [9]): 66.2 µM; Vmax (Sus scrofa [9]): 0.0598 µM/s; IC50 [10]: 4.78 nM; Ki [10]: 3.62 nM; IC50 [11]: 142 nM
CC1(c2ccc(Br)nc2)OC(=O)N(Nc2ccccc2)C1=O (centres undefined) | > 1000 | inactive | Active | –
CC1(c2ccc(Br)nc2)OC(=O)N(Nc2ccc(C(F)(F)F)cc2)C1=O (centres undefined) | > 1000 | inactive | Active | –
CC1(c2ccc(Oc3ccccc3)cc2)OC(=O)N(Nc2ccc(C(=O)O)cc2)C1=O (centres undefined) | 5310 | inactive | Active | –
CC1(c2ccc(Br)nc2)OC(=O)N(Nc2ccc(Br)cc2)C1=O (centres undefined) | > 1000 | inactive | Active | –
CC1(c2ccc(Oc3ccccc3)cc2)OC(=O)N(Nc2cccc(C(=O)O)c2)C1=O (centres undefined) | 24 | inactive | Active | –
CC1(c2ccc(Oc3ccccc3)cc2)OC(=O)N(Nc2ccc(F)cc2Br)C1=O (centres undefined) | 60 | inactive | Active | –
CC1(c2ccc(Br)nc2)OC(=O)N(Nc2ccc(C#N)cc2)C1=O (centres undefined) | > 1000 | inactive | Active | –
Cc1ccc(NN2C(=O)OC(C)(c3ccc(Oc4ccccc4)cc3)C2=O)c(C)c1 (centres undefined) | 15.9 | inactive | Active | –
Cc1ccc(NN2C(=O)OC(C)(c3ccc(Br)nc3)C2=O)cc1 (centres undefined) | > 1000 | inactive | Active | –
CC1(c2ccc(Br)nc2)OC(=O)N(Nc2ccc(F)cc2Br)C1=O (centres undefined) | > 1000 | inactive | Active | –
Cc1ccc(NN2C(=O)OC(C)(c3ccc(Br)nc3)C2=O)c(C)c1 (centres undefined) | > 1000 | inactive | Active | –
CC1(c2ccc(Br)nc2)OC(=O)N(Nc2ccc([N+](=O)[O-])cc2)C1=O (centres undefined) | > 1000 | inactive | Active | –
CC1(c2ccc(Oc3ccccc3)cc2)OC(=O)N(Nc2ccc(C#N)cc2)C1=O (centres undefined) | 275 | inactive | Active | –
COc1ccc(NN2C(=O)OC(C)(c3ccc(Br)nc3)C2=O)cc1 (centres undefined) | > 1000 | inactive | Active | –
CO/C=C(/C(=O)OC)c1ccccc1Oc1cc(Oc2ccccc2C#N)ncn1 [AZOXYSTROBIN] | – | – | – | Ki [4]: 204 nM; IC50 [5]: 435 nM; Km (Sus scrofa [8]): 4.37 µM; Vmax (Sus scrofa [8]): 0.0099 µM/s; Km (Sus scrofa [9]): 72.1 µM; Vmax (Sus scrofa [9]): 0.0528 µM/s; IC50 [10]: 291 nM; Ki [10]: 295 nM; IC50 [11]: 527 nM
Cc1cccc(C)c1NN1C(=O)OC(C)(c2ccc(Oc3ccccc3)cc2)C1=O (centres undefined) | 1520 | inactive | Active | –
CC1(c2ccc(Oc3ccccc3)cc2)OC(=O)N(Nc2ccc(C(F)(F)F)cc2)C1=O (centres undefined) | 63.3 | inactive | Active | –
CC1(c2ccc(Oc3ccccc3)cc2)OC(=O)N(Nc2ccc(Cl)cc2)C1=O (centres undefined) | 18.8 | inactive | Active | –
COc1ccc(NN2C(=O)OC(C)(c3ccc(Oc4ccccc4)cc3)C2=O)cc1 (centres undefined) | 57.9 | inactive | Active | –
Cc1cccc(C)c1NN1C(=O)OC(C)(c2ccc(Br)nc2)C1=O (centres undefined) | > 1000 | inactive | Active | –
Cc1ccc(NN2C(=O)OC(C)(c3ccc(Oc4ccccc4)cc3)C2=O)cc1 (centres undefined) | 23.8 | inactive | Active | –
CC1(c2ccc(Oc3ccccc3)cc2)OC(=O)N(Nc2ccc(Br)cc2)C1=O (centres undefined) | 9.44 | inactive | Active | Ratio (Sus scrofa [12]): 0.14; Ki [4]: 329 nM; IC50 [5]: 337 nM; Ratio Ki (Sus scrofa [6]): 35; inhibition (Sus scrofa [7]): inactive; Km (Sus scrofa [8]): 4.45 µM; Vmax (Sus scrofa [8]): 0.0081 µM/s; Km (Sus scrofa [9]): 78 µM; Vmax (Sus scrofa [9]): 0.0574 µM/s; IC50 [10]: 9.03 nM; Ki [10]: 9.44 nM; IC50 [11]: 1050 nM
